Data as given in paper PMC10499740 (Advances in Therapy, 2023).

Test: Plasma triptorelin concentration
Type: in vivo, Chinese children
Settings: human, im, 15 mg, SD
How it was run: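 Children with CPP (age-limited, ≥20 kg) received 15 mg of the test compound's pamoate salt (delivering 11.25 mg) by intramuscular injection into the upper outer buttock on day 1 and months 3, 6 and 9. Sparse plasma sampling was done pre-dose, 4 h post-injection on day 1, at month 3 (pre-dose) and at month 6. Concentrations were measured by validated LC-MS/MS and reported as means.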

- level at 4 h: 47.6 ± 23.9 ng/mL
Structure (SMILES): CC(C)C[C@H](NC(=O)[C@@H](Cc1c[nH]c2ccccc12)NC(=O)[C@H](Cc1ccc(O)cc1)NC(=O)[C@H](CO)NC(=O)[C@H](Cc1c[nH]c2ccccc12)NC(=O)[C@H](Cc1c[nH]cn1)NC(=O)[C@@H]1CCC(=O)N1)C(=O)N[C@@H](CCCNC(=N)N)C(=O)N1CCC[C@H]1C(=O)NCC(N)=O [triptorelin]
